Activity calls are given as the source filed them. No cut-off for these calls is given here.
Experiments:
K562 = test: Antiproliferative activity against human K562 cells assessed as growth inhibition measured after 72 hrs by calcein AM dye-based fluorescence assay; format: functional
Summary of the method: (§1)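 Cells exposed to three-fold compound dilutions in triplicate for 72 h. Calcein AM then added and live-cell fluorescence read at 485/538 nm (ex/em). GI50 taken from dose-response curves. Values from at least triplicate measurements.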

CCRF-CEM = test: Antiproliferative activity against human CEM cells assessed as growth inhibition measured after 72 hrs by calcein AM dye-based fluorescence assay; format: functional; summary of the method: as §1
G-361 = test: Antiproliferative activity against human G361 cells assessed as growth inhibition measured after 72 hrs by calcein AM dye-based fluorescence assay; format: functional; summary of the method: as §1
MCF7 = test: Antiproliferative activity against human MCF7 cells assessed as growth inhibition measured after 72 hrs by calcein AM dye-based fluorescence assay; format: functional; summary of the method: as §1
HCT-116 [1] = test: Antiproliferative activity against human HCT116 cells assessed as growth inhibition measured after 72 hrs by calcein AM dye-based fluorescence assay; format: functional; summary of the method: as §1
HCT-116 [2] = test: Antiproliferative activity against human HCT-116 cells assessed as increase in cell death at 25 uM measured after 24 hrs by IncuCyte live-cell imaging analysis; format: functional, cell-based
Summary of the method: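 HCT-116 cells plated at 10 000 cells/well and exposed to compounds at 25 µM for 24 h. Cell membrane integrity/death followed in real time by live-cell imaging with a Cytotox Red reagent.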

SMILES | GI50 (K562) | GI50 (CCRF-CEM) | GI50 (G-361) | GI50 (MCF7) | GI50 (HCT-116 [1]) | Activity (HCT-116 [2])
CC(C)C[C@H](NC(=O)c1cc(Cl)ccc1OCc1ccccc1)C(=O)N[C@@H](CC(C)C)C(=O)N1CCOCC1 | 21 µM | 20.1 µM | – | – | – | –
CC(C)C[C@H](NC(=O)c1cc(Cl)ccc1O)C(=O)N[C@@H](CC(C)C)C(=O)N1CCOCC1 | > 50 µM | 54.9 µM | – | – | – | –
CC(C)C[C@H](NC(=O)c1cc(Cl)ccc1O)C(=O)N[C@@H](CC(C)C)C(=O)Nc1ccccc1 | 20.1 µM | 10.2 µM | – | – | – | –
CC(C)C[C@H](NC(=O)c1cc(Cl)ccc1OCc1ccccc1)C(=O)N[C@@H](CC(C)C)C(=O)NC1CCCCC1 | 19.8 µM | 9.8 µM | – | – | – | –
COc1ccc(NC(=O)[C@H](CC(C)C)NC(=O)[C@H](CC(C)C)NC(=O)c2cc(Cl)ccc2OCc2ccccc2)cc1 | 68.3 µM | 53.2 µM | – | – | – | –
O=C(N[C@@H](Cc1ccccc1)C(=O)N[C@@H](Cc1ccccc1)C(=O)Nc1ccc(C(F)(F)F)cc1)c1cc(Cl)ccc1O | 5.1 µM | 4.7 µM | 5.1 µM | 5.6 µM | 4.5 µM | –
Cc1ccc(NC(=O)[C@H](CC(C)C)NC(=O)[C@H](CC(C)C)NC(=O)c2cc(Cl)ccc2O)cc1 | 30.7 µM | 13.2 µM | – | – | – | –
CC(C)C[C@H](NC(=O)c1cc(Cl)ccc1O)C(=O)Nc1ccc(C(F)(F)F)cc1 | 5 µM | 5 µM | – | – | – | –
CC(C)C[C@H](NC(=O)c1cc(Cl)ccc1OCc1ccccc1)C(=O)N[C@@H](CC(C)C)C(=O)Nc1ccc(C(F)(F)F)cc1 | 74.6 µM | 59.9 µM | – | – | – | –
Cc1ccc(NC(=O)[C@H](CC(C)C)NC(=O)[C@H](CC(C)C)NC(=O)c2cc(Cl)ccc2OCc2ccccc2)cc1 | 87.7 µM | 52.8 µM | – | – | – | –
CC(C)C[C@H](NC(=O)c1cc(Cl)ccc1OCc1ccccc1)C(=O)N[C@@H](CC(C)C)C(=O)Nc1ccc(Cl)c(Cl)c1 | > 100 µM | 56.4 µM | – | – | – | –
CC(C)C[C@H](NC(=O)c1cc(Cl)ccc1O)C(=O)N[C@@H](CC(C)C)C(=O)NC1CCCCC1 | 55.7 µM | 38.2 µM | – | – | – | –
CC(C)C[C@H](NC(=O)c1cc(Cl)ccc1O)C(=O)N[C@@H](CC(C)C)C(=O)Nc1ccc(Cl)c(Cl)c1 | 3.2 µM | 2.6 µM | 5.2 µM | 4.1 µM | 4 µM | inactive
CC(C)C[C@H](NC(=O)c1cc(Cl)ccc1O)C(=O)N[C@@H](CC(C)C)C(=O)Nc1nccs1 | 31.1 µM | 19.7 µM | – | – | – | –
CC(C)C[C@H](NC(=O)c1cc(Cl)ccc1OCc1ccccc1)C(=O)N[C@@H](CC(C)C)C(=O)Nc1ccccc1 | 71.2 µM | 48.9 µM | – | – | – | –
O=C(N[C@@H](Cc1ccccc1)C(=O)N[C@@H](Cc1ccccc1)C(=O)Nc1ccc(Cl)c(Cl)c1)c1cc(Cl)ccc1OCc1ccccc1 | 9.9 µM | 32.8 µM | – | – | – | –
COc1ccc(NC(=O)[C@H](CC(C)C)NC(=O)[C@H](CC(C)C)NC(=O)c2cc(Cl)ccc2O)cc1 | 51 µM | 23.3 µM | – | – | – | –
O=C(N[C@@H](Cc1ccccc1)C(=O)Nc1ccc(C(F)(F)F)cc1)c1cc(Cl)ccc1OCc1ccccc1 | > 50 µM | 31.5 µM | – | – | – | –
CC(C)C[C@H](NC(=O)c1cc(Cl)ccc1OCc1ccccc1)C(=O)Nc1ccc(C(F)(F)F)cc1 | > 50 µM | 35.4 µM | – | – | – | –
O=C(N[C@@H](Cc1ccccc1)C(=O)N[C@@H](Cc1ccccc1)C(=O)Nc1ccc(Cl)c(Cl)c1)c1cc(Cl)ccc1O | 5.8 µM | 3.1 µM | 4.5 µM | 5.2 µM | 3 µM | –
CC(C)C[C@H](NC(=O)c1cc(Cl)ccc1OCc1ccccc1)C(=O)N[C@@H](Cc1ccccc1)C(=O)Nc1ccc(Cl)c(Cl)c1 | 57.5 µM | 45.4 µM | – | – | – | –
O=C(N[C@@H](Cc1ccccc1)C(=O)N[C@@H](Cc1ccccc1)C(=O)Nc1ccc(C(F)(F)F)cc1)c1cc(Cl)ccc1OCc1ccccc1 | 12.7 µM | 11.3 µM | – | – | – | –
CC(C)C[C@H](NC(=O)c1cc(Cl)ccc1O)C(=O)N[C@@H](CC(C)C)C(=O)Nc1ccc(C(F)(F)F)cc1 | 7.5 µM | 6.2 µM | 11.5 µM | 5.3 µM | 5.8 µM | –
O=C(N[C@@H](Cc1ccccc1)C(=O)Nc1ccc(C(F)(F)F)cc1)c1cc(Cl)ccc1O | 5.2 µM | 4.5 µM | – | – | – | –

From ChEMBL document CHEMBL4680159, “Novel modified leucine and phenylalanine dipeptides modulate viability and attachment of cancer cells” (2020)
